Here are results for three compounds from ChEMBL document CHEMBL1782026, “Synthesis and biological evaluation of 1α,25-dihydroxyvitamin D(3) analogues hydroxymethylated at C-26” (2011).

Active and inactive are the calls of the source. The rule behind the calls is not given here.

Assay [1] relates to MCF7. Put plainly: Antiproliferative activity against human MCF7 cells assessed as DNA level at 10 nM measured after 6 days by calorimetric analysis. Type of assay: functional. The settings on record: MCF7, 144 h, read-out: GI. The procedure, abridged:
(§1)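 MCF-7 cells in DMEM F12 with 5% FBS at 37 °C, 5% CO2, seeded at 100 000 cells/well in six-well plates. After 24 h, treated in triplicate for 6 days with graded doses or 0.1% ethanol vehicle; medium and ligand replaced every other day. DNA content by Burton assay, expressed as percent of vehicle control; three independent experiments, mean ± SD.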

The subject of assay [2] is MCF7. The experiment in a line: Antiproliferative activity against human MCF7 cells assessed as DNA level at 100 nM measured after 6 days by calorimetric analysis. Type of assay: functional. The settings on record: MCF7, 144 h, read-out: GI. The procedure, abridged: as §1
The subject of assay [3] is MCF7. The experiment in a line: Antiproliferative activity against human MCF7 cells assessed as DNA level measured after 6 days by calorimetric analysis. Type of assay: functional, cell-based. In a few lines: as §1
The subject of assay [4] is MCF7. Put plainly: Antiproliferative activity against human MCF7 cells assessed as DNA level at 1 nM measured after 6 days by calorimetric analysis. Type of assay: functional. The settings on record: MCF7, 144 h, read-out: GI. In a few lines:
as §1

In assay [5] the test system is SW480-ADH. The experiment in a line: Induction of differentiation of human SW480-ADH cells to adhesive epithelial phenotype at 10^-7 M after 48 hrs by phase-contrast microscopy. Type of assay: functional, cell-based. In a few lines:
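SW480-ADH cells in RPMI/10% FCS were exposed for 48 h to 10^-7 M compound or vehicle in charcoal-treated FCS medium. Adhesive epithelial morphology was judged by phase-contrast microscopy; a representative experiment is shown.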

For assay [6], the target named is T1, Vitamin D3 receptor (Homo sapiens) (UniProt P11473).
T1 sequence (whole entry): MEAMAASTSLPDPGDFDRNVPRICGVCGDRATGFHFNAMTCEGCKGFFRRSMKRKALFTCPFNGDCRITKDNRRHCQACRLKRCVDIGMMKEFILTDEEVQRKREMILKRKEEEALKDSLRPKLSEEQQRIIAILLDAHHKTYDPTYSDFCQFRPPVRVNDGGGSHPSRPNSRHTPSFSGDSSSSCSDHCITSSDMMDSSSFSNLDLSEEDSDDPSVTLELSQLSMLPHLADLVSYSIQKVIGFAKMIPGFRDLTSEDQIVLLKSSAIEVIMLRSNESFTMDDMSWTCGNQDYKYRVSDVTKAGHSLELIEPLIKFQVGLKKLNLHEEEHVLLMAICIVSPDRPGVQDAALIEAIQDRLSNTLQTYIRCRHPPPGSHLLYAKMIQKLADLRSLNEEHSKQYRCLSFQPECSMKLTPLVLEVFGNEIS
Put plainly: Transactivation of human VDR transfected in human SW480-ADH cells assessed as vitamin D response element-mediated transcriptional activity measured 8 hrs post infection by luciferase reporter gene assay. Type of assay: cell-based. In a few lines: (§2)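 SW480-ADH cells, transfected in triplicate (JetPEI) with 4VDRE-DR3-tk-LUC reporter, four tandem consensus DR3 VDREs upstream of HSV tk promoter. Treated with graded concentrations in charcoal-treated FCS medium, read at 8 or 48 h. Firefly luciferase normalized to Renilla by dual luciferase assay; mean ± SD, n = 3.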

For assay [7], the target named is T1, Vitamin D3 receptor (Homo sapiens). Put plainly: Transactivation of human VDR transfected in human SW480-ADH cells assessed as vitamin D response element-mediated transcriptional activity measured 48 hrs post infection by luciferase reporter gene assay. Type of assay: cell-based. The procedure, abridged: as §2
For orientation: A reporter such as luciferase makes a cellular process visible.

In assay [8] the test system is SW480-ADH. The experiment in a line: Induction of E-cadherin expression in human SW480-ADH cell at 10^-7 M after 48 hrs by Western blot analysis. Type of assay: functional, cell-based. In a few lines:
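SW480-ADH cells grown in RPMI with 10% FCS, GlutaMAX and penicillin/streptomycin. Treated 48 h at 10^-7 M in charcoal-treated FCS medium; controls received matching vehicle. Anti-E-cadherin Western blot with β-tubulin as loading control and ECL detection. Values are mean fold-increase from two experiments.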
(In general: A western blot detects proteins with antibodies after separation by electrophoresis.)

In assay [9] the target is T1, Vitamin D3 receptor (Homo sapiens). Put plainly: Transactivation of human VDR transfected in african green monkey COS7 cells after 24 hrs by luciferase reporter gene assay. Type of assay: cell-based. Conditions: COS-7. The procedure, abridged:
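Transfected 16 h (Polyfect) with 62.5 ng WT VDR expression plasmid and 125 ng rat 24-hydroxylase promoter VDRE-luciferase. Then treated 24 h with graded concentrations in DMEM with 1% bovine growth serum, lysed, and assayed by dual luciferase; ±SD.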

As for `C=C1/C(=C\C=C2/CCC[C@]3(C)[C@@H]([C@H](C)CCCC(C)(C)O)CC[C@@H]23)C[C@@H](O)C[C@@H]1O` [CALCITRIOL], in the assay on MCF7 [1], the inhibition of growth at 0.01 µM was 50%. Also, the inhibition of growth at 0.1 µM in the assay with MCF7 [2] was 66%. In addition, the “growth inhibition (GI)” value with MCF7 [3] was “Dose-dependent effect”. Further, the inhibition of growth at 0.001 µM with MCF7 [4] came out at 15%.
With `C=C1/C(=C\C=C2/CCC[C@]3(C)[C@@H]([C@H](C)CCC[C@@](C)(O)CCO)CC[C@@H]23)C[C@@H](O)C[C@@H]1O`, the result with SW480-ADH [5] and with SW480-ADH [8] was Active. The Activity entry in assay [6] and in assay [7] was “Dose-dependent effect” in each case. Besides, the inhibition of growth at 0.1 µM in the assay with MCF7 [2] amounted to 53%.
Take `C=C1/C(=C\C=C2/CCC[C@]3(C)[C@@H]([C@H](C)CCC[C@@](C)(O)[C@@H](C)CO)CC[C@@H]23)C[C@@H](O)C[C@@H]1O`: the outcome (in the assay with SW480-ADH [5]; in assay [9]; in the assay with SW480-ADH [8]) was Active. Moreover, the Activity entry in assay [6] and in assay [7] was “Dose-dependent effect” each time. Besides, in the assay with MCF7 [2], the inhibition of growth at 0.1 µM turned out to be 65%.
